Measurements as given in ChEMBL document CHEMBL4406834, “Phenylthiazoles with nitrogenous side chain: An approach to overcome molecular obesity” (Eur J Med Chem, 2019).
Converted amounts (≈) assume the structure as drawn.

Key:
[1] = system: Staphylococcus aureus; assay: Antibacterial activity against methicillin-resistant Staphylococcus aureus NRS384 USA300 after 18 to 20 hrs by broth microdilution assay; format: functional
Outline: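 Broth microdilution per CLSI. Strains grown aerobically overnight on tryptone soy agar at 37 °C, adjusted to 0.5 McFarland, then diluted in cation-adjusted Mueller-Hinton broth to about 5 × 10^5 CFU/mL. Compounds (10 mg/mL DMSO stocks) serially diluted. Incubated aerobically at 37 °C for 18-20 h. MIC is the lowest concentration with no visible growth.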

[2] = Aqueous solubility of the compound in phosphate buffered saline assessed as concentration that produces no precipitate measured as OD at 540 nm; format: physicochemical

solubility kinetic [2] [µM]	SMILES	MIC [1] [µg/mL]
–	C/C(=N\NC(=N)N)c1sc(-c2ccc(N3CCN(C)CC3)cc2)nc1C	64 (≈ 172 µM)
–	C/C(=N\NC(=N)N)c1sc(-c2ccc(N3CCCCC3C)cc2)nc1C (stereo not given)	8 (≈ 21.6 µM)
–	C/C(=N\NC(=N)N)c1sc(-c2ccc(N3CC(O)C3)cc2)nc1C	64 (≈ 186 µM)
–	C/C(=N\NC(=N)N)c1sc(-c2ccc(N3CCSC3)cc2)nc1C	> 128
2.7 (≈ 0.96 µg/mL)	C/C(=N\NC(=N)N)c1sc(-c2ccc(C3CCCCC3)cc2)nc1C	–
